Reference: ChEMBL document CHEMBL2157978, “Design, synthesis, and biological evaluation of nonsteroidal cycloalkane[d]isoxazole-containing androgen receptor modulators” (J Med Chem, 2012)
Activity calls are given as the source filed them. No rule for the calls is given here.

Legend:
[1] = target: Luciferin 4-monooxygenase (Photinus pyralis) (UniProt P08659); assay: Inhibition of Photinus pyralis recombinant luciferase at 10 uM incubated for 20 mins
In short: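 Purified firefly luciferase diluted to 0.1 μg/mL in 1x Reporter Lysis Buffer, with compound added from ethanol stocks (10⁻³–10⁻⁷ mol/L dilutions) in triplicate. Incubated 20 min at rt, then luciferase substrate added and luminescence read. Blank (lysis buffer) and ethanol-vehicle controls were included.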

[2] = target: T1, Androgen receptor (Homo sapiens) (UniProt P10275); assay: Agonist activity at wild type human androgen receptor expressed in COS-1 cells co-transfected with pSG5 assessed as effect on testosterone induced luciferase activity at 10 uM after 18 hrs relative untreated control; type: functional, cell-based
T1 sequence (whole entry): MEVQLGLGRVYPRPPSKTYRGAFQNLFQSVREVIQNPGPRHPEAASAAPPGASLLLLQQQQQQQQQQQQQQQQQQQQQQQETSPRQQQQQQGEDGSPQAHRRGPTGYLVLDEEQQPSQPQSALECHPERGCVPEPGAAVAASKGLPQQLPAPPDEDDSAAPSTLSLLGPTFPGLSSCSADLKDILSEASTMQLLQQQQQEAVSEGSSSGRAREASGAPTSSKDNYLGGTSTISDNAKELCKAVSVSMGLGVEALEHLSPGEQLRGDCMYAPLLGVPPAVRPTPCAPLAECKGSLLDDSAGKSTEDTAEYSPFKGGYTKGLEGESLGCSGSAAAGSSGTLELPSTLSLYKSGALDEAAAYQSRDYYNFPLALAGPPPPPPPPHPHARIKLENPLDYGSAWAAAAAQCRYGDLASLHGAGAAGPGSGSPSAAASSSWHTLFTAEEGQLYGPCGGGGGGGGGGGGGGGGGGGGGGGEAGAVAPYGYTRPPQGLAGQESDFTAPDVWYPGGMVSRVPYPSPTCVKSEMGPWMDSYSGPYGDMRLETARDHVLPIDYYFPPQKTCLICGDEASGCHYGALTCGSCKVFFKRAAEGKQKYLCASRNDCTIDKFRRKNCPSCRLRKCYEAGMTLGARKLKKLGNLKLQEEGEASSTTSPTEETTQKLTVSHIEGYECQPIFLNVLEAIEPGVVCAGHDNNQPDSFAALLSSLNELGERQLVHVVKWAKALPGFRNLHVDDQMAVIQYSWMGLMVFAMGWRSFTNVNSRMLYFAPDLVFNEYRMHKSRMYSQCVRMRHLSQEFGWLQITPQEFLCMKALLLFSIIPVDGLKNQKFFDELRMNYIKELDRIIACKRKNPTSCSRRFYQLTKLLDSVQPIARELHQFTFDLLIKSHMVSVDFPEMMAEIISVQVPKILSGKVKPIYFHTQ

Androgen receptor = target: T2, Androgen receptor (Homo sapiens, UniProt P10275); assay: Displacement of [3H]R1881 from wild type human androgen receptor expressed in COS-1 cells co-transfected with pSG5 after 2 hrs by scintillation assay
T2 sequence (P10275 whole entry): T1 sequence (whole entry)

Sequence of Luciferin 4-monooxygenase (Photinus pyralis) (P08659 whole entry): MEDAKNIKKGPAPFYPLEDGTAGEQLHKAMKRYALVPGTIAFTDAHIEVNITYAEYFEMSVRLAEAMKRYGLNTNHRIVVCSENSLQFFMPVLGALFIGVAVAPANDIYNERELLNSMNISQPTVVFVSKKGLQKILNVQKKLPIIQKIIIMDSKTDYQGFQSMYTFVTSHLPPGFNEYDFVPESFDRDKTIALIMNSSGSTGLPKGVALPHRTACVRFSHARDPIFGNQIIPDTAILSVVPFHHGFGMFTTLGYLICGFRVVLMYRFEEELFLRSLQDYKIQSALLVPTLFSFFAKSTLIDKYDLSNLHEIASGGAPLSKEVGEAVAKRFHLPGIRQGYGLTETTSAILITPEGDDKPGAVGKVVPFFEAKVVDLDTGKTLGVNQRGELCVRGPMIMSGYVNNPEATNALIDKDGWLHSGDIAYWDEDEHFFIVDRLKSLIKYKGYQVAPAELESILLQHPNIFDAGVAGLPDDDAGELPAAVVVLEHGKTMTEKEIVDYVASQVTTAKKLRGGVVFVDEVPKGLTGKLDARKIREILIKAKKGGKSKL

| Structure (SMILES) | inhibition [1] | Activity [2] | IC50 (Androgen receptor) [µM] |
| --- | --- | --- | --- |
| Fc1cccc(C2=NOC3CCCCC23)c1 (racemic) | inactive | inactive |  |
| O=[N+]([O-])c1ccc(C2=NOC3CCCCCCC23)c(C(F)(F)F)c1 (stereo not drawn) [listing 1 of 2 here] |  |  | 0.776 |
| Fc1ccc(C2=NOC3CCCCC23)cc1 (cis isomer) | inactive | inactive |  |
| COc1ccc(C2=NOC3CCCCC23)cc1 (stereo not drawn) | inactive | inactive |  |
| N#Cc1ccc(C2=NOC3CCCCC23)c(C(F)(F)F)c1 (cis isomer) [listing 1 of 2 here] |  |  | 1.78 |
| N#Cc1ccc(C2=NOC3CCCCCCC23)c(C(F)(F)F)c1 (stereo not drawn) [listing 1 of 2 here] | inactive | inactive |  |
| N#Cc1ccc(C2=NOC3CCCCCC23)c(C(F)(F)F)c1 (cis isomer) [listing 1 of 2 here] | inactive | inactive |  |
| Fc1ccc(C2=NOC3CCCCC23)cc1C(F)(F)F (racemic) | inactive | inactive | 1.1 |
| Fc1ccc(C2=NOC3CCCCC23)c(C(F)(F)F)c1 (stereo not drawn) [listing 1 of 2 here] |  |  | 0.977 |
| Fc1ccc(C2=NOC3CCCCCCC23)cc1C(F)(F)F (cis isomer; cis) [listing 1 of 2 here] | inactive | inactive |  |
| c1ccc2c(C3=NOC4CCCCC34)cccc2c1 (cis isomer) | inactive | inactive |  |
| Fc1ccc(C2=NOC3CCCC23)c(C(F)(F)F)c1 (cis isomer; cis) [listing 1 of 2 here] |  |  | 1.55 |
| Fc1ccc(C2=NOC3CCCCCCC23)c(C(F)(F)F)c1 (cis isomer; cis) [listing 1 of 2 here] |  |  | 13.2 |
| Fc1ccc(C2=NOC3CCCC23)c(C(F)(F)F)c1 (cis isomer; 5g) [listing 1 of 2 here] |  |  | 1.35 |
| N#Cc1ccc(C2=NO[C@@H]3CCC[C@H]23)cc1C(F)(F)F | inactive | inactive | 0.224 |
| N#Cc1cccc(C2=NOC3CCCCC23)c1C(F)(F)F (cis isomer) [listing 1 of 2 here] |  |  | 0.0794 |
| Clc1cccc(C2=NOC3CCCCC23)c1 (cis isomer; cis) | inactive | inactive |  |
| O=[N+]([O-])c1ccc(C2=NO[C@@H]3CCCCC[C@H]23)c(C(F)(F)F)c1 | inactive | inactive | 0.309 |
| N#Cc1ccc(C2=NOC3CCCC23)c(C(F)(F)F)c1 (racemic) | inactive | inactive | 0.447 |
| N#Cc1ccc(C2=NOC3CCCCCCC23)c(C(F)(F)F)c1 (cis isomer) [listing 1 of 2 here] |  |  | 0.646 |

| Structure (SMILES) | inhibition [1] | Activity [2] | IC50 (Androgen receptor) [µM] |
| --- | --- | --- | --- |
| N#Cc1ccc(C2=NOC3CCCCCC23)c(C(F)(F)F)c1 (stereo not drawn) [listing 1 of 2 here] | inactive | inactive |  |
| N#Cc1cccc(C2=NOC3CCCCC23)c1C(F)(F)F (cis isomer) [listing 2 of 2 here] | inactive | inactive |  |
| O=[N+]([O-])c1ccc(C2=NOC3CCCCCCC23)cc1C(F)(F)F (racemic) | inactive | inactive | 0.708 |
| N#Cc1ccc(C2=NOC3CCCCC23)cc1 (stereo not drawn) | inactive | inactive |  |
| Fc1ccccc1C1=NOC2CCCCC12 (stereo not drawn) | inactive | inactive |  |
| Fc1ccc(C2=NOC3CCCCC23)c(C(F)(F)F)c1 (stereo not drawn) [listing 2 of 2 here] | inactive | inactive |  |
| Clc1ccccc1C1=NOC2CCCCC12 (stereo not drawn) | inactive | inactive |  |
| O=[N+]([O-])c1ccc(C2=NOC3CCCCC23)cc1 (racemic) | inactive | inactive |  |
| Clc1cccc(C2=NOC3CCCCC23)c1 (cis isomer; 6n) | inactive | inactive |  |
| COc1ccccc1C1=NOC2CCCCC12 (racemic) | inactive | inactive |  |
| Clc1ccccc1C1=NOC2CCCCC12 (cis isomer) | inactive | inactive |  |
| Fc1ccc(C2=NOC3CCCCCCC23)c(C(F)(F)F)c1 (cis isomer; 8g) | inactive | inactive |  |
| Fc1ccc(C2=NOC3CCCCC23)c(C(F)(F)F)c1 (cis isomer) [listing 1 of 2 here] | inactive | inactive |  |
| N#Cc1ccc(C2=NOC3CCCCCCC23)c(C(F)(F)F)c1 (cis isomer) [listing 2 of 2 here] | inactive | inactive |  |
| Fc1ccc(C2=NOC3CCCC23)c(C(F)(F)F)c1 (cis isomer; cis) [listing 2 of 2 here] | inactive | inactive |  |
| O=[N+]([O-])c1ccc(C2=NOC3CCCCCCC23)c(C(F)(F)F)c1 (cis isomer) [listing 1 of 2 here] |  |  | 0.741 |
| N#Cc1ccc(C2=NOC3CCCCCCC23)c(C(F)(F)F)c1 (stereo not drawn) [listing 2 of 2 here] |  |  | 2 |
| N#Cc1ccc(C2=NOC3CCCCCC23)c(C(F)(F)F)c1 (cis isomer) [listing 2 of 2 here] |  |  | 1 |
| Fc1ccc(C2=NOC3CCCC23)c(C(F)(F)F)c1 (cis isomer; 5g) [listing 2 of 2 here] | inactive | inactive |  |
| Fc1ccc(C2=NOC3CCCCC23)cc1 (stereo not drawn) | inactive | inactive |  |

| Structure (SMILES) | inhibition [1] | Activity [2] | IC50 (Androgen receptor) [µM] |
| --- | --- | --- | --- |
| Fc1ccc(C2=NOC3CCCCCCC23)cc1C(F)(F)F (cis isomer; 8f) [listing 1 of 2 here] |  |  | 5.89 |
| N#Cc1ccc(C2=NOC3CCCCC23)c(C(F)(F)F)c1 (cis isomer) [listing 2 of 2 here] | inactive | inactive |  |
| COc1ccc(C2=NOC3CCCCC23)cc1 (cis isomer) | inactive | inactive |  |
| N#Cc1ccc(C2=NOC3CCCCCC23)c(C(F)(F)F)c1 (stereo not drawn) [listing 2 of 2 here] |  |  | 1.15 |
| N#Cc1cccc(C2=NOC3CCCCC23)c1C(F)(F)F (stereo not drawn) [listing 1 of 2 here] |  |  | 0.0646 |
| Fc1ccc(C2=NOC3CCCCCCC23)cc1C(F)(F)F (cis isomer; cis) [listing 2 of 2 here] |  |  | 2.82 |
| N#Cc1ccc(C2=NOC3CCCCC23)c(C(F)(F)F)c1 (stereo not drawn) [listing 1 of 2 here] | inactive | inactive |  |
| O=[N+]([O-])c1ccc(C2=NOC3CCCCCCC23)c(C(F)(F)F)c1 (stereo not drawn) [listing 2 of 2 here] | inactive | inactive |  |
| Fc1ccc(C2=NOC3CCCCCCC23)cc1C(F)(F)F (cis isomer; 8f) [listing 2 of 2 here] | inactive | inactive |  |
| N#Cc1ccc(C2=NOC3CCCCC23)c(C(F)(F)F)c1 (stereo not drawn) [listing 2 of 2 here] |  |  | 1.15 |
| O=[N+]([O-])c1ccc(C2=NOC3CCCCCCC23)c(C(F)(F)F)c1 (cis isomer) [listing 2 of 2 here] | inactive | inactive |  |
| N#Cc1cccc(C2=NOC3CCCCC23)c1C(F)(F)F (stereo not drawn) [listing 2 of 2 here] | inactive | inactive |  |
| Clc1ccc(C2=NOC3CCCCC23)cc1 (cis isomer) | inactive | inactive |  |
| c1ccc(C2=NOC3CCCCC23)cc1 (stereo not drawn) | inactive | inactive |  |
| Fc1ccc(C2=NOC3CCCCCCC23)c(C(F)(F)F)c1 (cis isomer; cis) [listing 2 of 2 here] | inactive | inactive |  |
| Fc1ccc(C2=NOC3CCCCC23)c(C(F)(F)F)c1 (cis isomer) [listing 2 of 2 here] |  |  | 1.15 |
| c1ccc2c(C3=NOC4CCCCC34)cccc2c1 (stereo not drawn) | inactive | inactive |  |
| c1ccc(C2=NOC3CCCCC23)cc1 (cis isomer) | inactive | inactive |  |
| Clc1ccc(C2=NOC3CCCCC23)cc1 (stereo not drawn) | inactive | inactive |  |
| COc1cccc(C2=NOC3CCCCC23)c1 (stereo not drawn) | inactive | inactive |  |
